This note sets out measurements from ChEMBL document CHEMBL4330137, “Synthesis and antimicrobial activities of N6-hydroxyagelasine analogs and revision of the structure of ageloximes” (Bioorg Med Chem, 2019).

The structures appear in SMILES notation. Converted amounts (≈) assume the structure as drawn. The source made the active and inactive calls. The calls are words filed in the database; no cut-off is given here. Where only a bound is given, the exact number is not on record here.

In assay [1] the test system is Mycobacterium tuberculosis. Kind of assay: Antitubercular activity against Mycobacterium tuberculosis H37Rv by MABA. It is filed as functional. In general terms: Resazurin is reduced to fluorescent resorufin, in cell work by metabolically active cells.
The subject of assay [2] is Mycobacterium tuberculosis. As to the kind of experiment: Antitubercular activity against Mycobacterium tuberculosis H37Rv by LORA. The assay is classed as functional.
The test system of a further assay is Staphylococcus aureus. Kind of assay: Antibacterial activity against Staphylococcus aureus ATCC 6538 after 17 hrs by resazurin dye based fluorimetric assay. The assay is classed as functional, organism-based. The following applies: ATCC 6538, 17 h. The gist of the method:
(§1)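 Bacteria grown in Mueller Hinton broth; 5 × 10³ CFU/mL inoculum with compound at 64, 16, 4, 1 and 0.25 µM (DMSO final <1%), 37 °C for 17 h. Resazurin added, fluorescence read after 0.5 h (ex 550/em 590 nm). Growth normalised to untreated (100%) and medium-only (0%) wells; IC50 calculated.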

The test system of assay [3] is Escherichia coli. Kind of assay: Antibacterial activity against Escherichia coli ATCC 8739 after 17 hrs by resazurin dye based fluorimetric assay. The note with it: ATCC 8739, ATCC 8739, 17 h. The assay is classed as functional, organism-based. The gist of the method:
as §1

In the next assay the test system is Leishmania infantum. As to the kind of experiment: Antileishmanial activity against amastigote stage of Leishmania infantum MHOM/MA(BE)/67 infected in mouse primary peritoneal macrophages assessed as decrease in parasite burden after 5 days by Giemsa staining-based microscopic method. The note with it: MHOM/MA(BE)/67, 120 h. The assay is classed as functional, organism-based. The gist of the method: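 Amastigotes purified from infected hamster spleen; starch-stimulated mouse peritoneal macrophages (3·10⁴/well) infected with 4.5·10⁵ parasites in supplemented RPMI-1640. Compound (64–0.25 µM) added 2 h post-infection; 5 days, 37 °C, 5% CO2. Amastigotes per macrophage counted microscopically after 10% Giemsa staining; % burden reduction versus controls, IC50 calculated.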

Assay [4] concerns Escherichia coli. Kind of assay: Antibiofilm activity against Escherichia coli clinical isolates at 500 uM by safranin staining based assay relative to control. It is filed as functional.
A further assay has as its system Trypanosoma brucei. Kind of assay: Antitrypanosomal activity against suramin-sensitive Trypanosoma brucei Squib 427 assessed as parasite growth inhibition after 72 hrs by resazurin assay. It is filed as functional, organism-based. The note with it: Squib 427, 72 h. The gist of the method:
(§2)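 Bloodstream parasites in HMI-9 with 10% inactivated FCS; 1.5 × 10³ (T. brucei) or 4 × 10³ (T. rhodesiense) per well, compound 64–0.25 µM, 37 °C, 5% CO2, 3 days. Resazurin (50 µg/mL) added; fluorescence read after 24 h (T. brucei) or 6 h (T. rhodesiense), ex 550/em 590 nm. IC50 from % growth inhibition.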

In assay [5] the test system is Escherichia coli. Kind of assay: Growth inhibition of Escherichia coli clinical isolates at 500 uM. The following applies: read-out: GI. It is filed as functional.
A short description of assay [6]: Cytotoxicity against human MRC5 SV2 cells after 3 days by resazurin dye based fluorescence assay. The note with it: MRC-5 SV2, 72 h. It is filed as cell-based. The gist of the method:
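MRC-5SV2 fibroblasts in MEM with L-glutamine, NaHCO3, 5% inactivated FCS; 5 × 10³ inoculum with compound at 64–0.25 µM (4-fold steps, DMSO <1%), 37 °C, 5% CO2, 3 days. Resazurin added, fluorescence after 4 h (ex 550/em 590 nm). Viability relative to untreated and medium controls; IC50 calculated.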

The test system of assay [7] is Staphylococcus epidermidis. Kind of assay: Growth inhibition of Staphylococcus epidermidis ATCC 35984. It is filed as functional, organism-based.
The test system of the next assay is Trypanosoma cruzi. Kind of assay: Antitrypanosomal activity against beta-galactosidase expressing nifurtimox-sensitive Trypanosoma cruzi Tulahuen CL2 infected in human MRC5 SV2 cells assessed as reduction in parasite burden after 168 hrs by CPRG and Nonidet based spectrophotometric analysis. It is filed as functional, organism-based. The note with it: Tulahuen CL2, MRC-5 SV2, 168 h. The gist of the method: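 MRC-5 cells (4·10³/well) plus 4·10⁴ parasites per well with compound at 64–0.25 µM, 37 °C, 5% CO2 for 7 days. CPRG/Nonidet in PBS added; absorbance at 540 nm after 4 h. Percent burden reduction versus untreated-infected and uninfected controls; IC50 calculated.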

Another assay has as its system Candida albicans. Kind of assay: Antifungal activity against azole-resistant Candida albicans after 24 hrs by resazurin dye based fluorimetric assay. The assay is classed as functional, organism-based. The gist of the method:
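Inoculum 5 × 10³ CFU/mL in RPMI-1640 with Mops buffer and glucose. Tested at 64, 16, 4, 1 and 0.25 µM from DMSO stocks, final DMSO <1%. Incubated 24 h at 37 °C, then resazurin added and fluorescence read after 0.5 h (ex 550/em 590 nm). Growth normalized to untreated (100%) and medium-only (0%) wells; IC50 calculated. Flucytosine positive control.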

Assay [8] relates to Trypanosoma brucei rhodesiense. As to the kind of experiment: Antitrypanosomal activity against Trypanosoma brucei rhodesiense STIB 900 assessed as parasite growth inhibition after 72 hrs by resazurin assay. The following applies: STIB 900, 72 h. It is filed as functional, organism-based. The gist of the method:
as §2

The test system of assay [9] is Staphylococcus epidermidis. As to the kind of experiment: Antibiofilm activity against Staphylococcus epidermidis ATCC 35984 at 125 uM by safranin staining based assay relative to control. The assay is classed as functional.
Assay [10] has as its system Pseudomonas aeruginosa. Kind of assay: Antibiofilm activity against Pseudomonas aeruginosa CUCG 56489 at 250 uM by safranin staining based assay relative to control. The assay is classed as functional.
Assay [11] relates to Pseudomonas aeruginosa. Kind of assay: Antibiofilm activity against Pseudomonas aeruginosa CUCG 56489 up to 1000 uM by safranin staining based assay. The assay is classed as functional, organism-based.
Assay [12] relates to Escherichia coli. Kind of assay: Antibiofilm activity against Escherichia coli clinical isolates at 1 mM by safranin staining based assay relative to control. The assay is classed as functional.
Assay [13] has as its system Staphylococcus epidermidis. As to the kind of experiment: Antibiofilm activity against Staphylococcus epidermidis ATCC 35984 up to 1000 uM by safranin staining based assay. The assay is classed as functional, organism-based.

As usually defined, the MIC is the least concentration at which growth counts as inhibited. Read a low MIC as a more susceptible organism. For the compound `NNC(=O)c1ccncc1` [ISONIAZID], the MIC in assay [1] is 0.48 µg/mL (≈ 3.5 µM); in assay [2], greater than 128 µg/mL.

Usually IC50 stands for the concentration at which inhibition is half-maximal. As for `C[C@H]1c2cccc(O)c2C(=O)C2=C(O)[C@]3(O)C(=O)C(C(N)=O)=C(O)[C@@H](N(C)C)[C@@H]3[C@@H](O)[C@@H]21` [DOXYCYCLINE], the IC50 with Staphylococcus aureus is 30 nM; in the assay with Escherichia coli [3] it was 580 nM.

Consider `CCCCCCCCCCCCCCCCOP(=O)([O-])OCC[N+](C)(C)C` [MILTEFOSINE], for which the IC50 in the assay on Leishmania infantum came out at 11800 nM.

In the case of `CC(C)=CCC/C(C)=C/CC/C(C)=C/CC/C(C)=C/C[n+]1cn(C)c2nc[nH]/c(=N\O)c21.[Br-]`, the Activity with Escherichia coli [4] was 70%; in [9], 90%; in the assay with Pseudomonas aeruginosa [10], 40 - 50%. The IC50 was 1890 nM with Staphylococcus aureus; 2010 nM with Trypanosoma brucei; 1900 nM in assay [6]; greater than 64000 nM in the assay on Escherichia coli [3]; 125000 nM in [7]; 540 nM in the assay with Trypanosoma cruzi. In addition, the concentration for half-maximal inhibition (IC50) with Candida albicans worked out at 2000 nM; in assay [8], 500 nM; in the assay with Leishmania infantum, 2160 nM. In addition, in the assay with Escherichia coli [5], the inhibition of growth at 500 µM stood at 20%. Further, the MIC worked out at 11.3 µg/mL in assay [1] and 15.3 µg/mL in assay [2].

The compound `CC/C(=C(\c1ccccc1)c1ccc(OCCN(C)C)cc1)c1ccccc1` [TAMOXIFEN] registered an IC50 in assay [6] of 11200 nM.

As to `Cc1ccc(C(=O)Nc2ccc(S(=O)(=O)O)c3cc(S(=O)(=O)O)cc(S(=O)(=O)O)c23)cc1NC(=O)c1cccc(NC(=O)Nc2cccc(C(=O)Nc3cc(C(=O)Nc4ccc(S(=O)(=O)O)c5cc(S(=O)(=O)O)cc(S(=O)(=O)O)c45)ccc3C)c2)c1` [SURAMIN], the figures for the IC50 (with Trypanosoma brucei; in assay [8]) were 20 nM and 30 nM, respectively.

Turning to `CC(C)=CCC/C(C)=C/C[n+]1cn(C)c2nc[nH]/c(=N\O)c21.[Br-]`, the IC50 was greater than 64000 nM in the assay with Staphylococcus aureus; 28000 nM with Trypanosoma brucei; greater than 64000 nM in [6]; greater than 64000 nM in the assay with Escherichia coli [3]; 11500 nM in the assay on Trypanosoma cruzi; greater than 64000 nM with Candida albicans. The results for the 50% inhibitory concentration (IC50) (in [8]; in the assay on Leishmania infantum) were 8060 nM and 20300 nM, respectively. Besides, the outcome (with Pseudomonas aeruginosa [11]; in [13]) was inactive. The compound also returned an Activity with Escherichia coli [12] of 50%. Further, the MIC in assay [1] and in assay [2] was greater than 50 µg/mL each time.

`O=C(Cn1ccnc1[N+](=O)[O-])NCc1ccccc1` [BENZNIDAZOLE]: the IC50 in the assay on Trypanosoma cruzi came out at 2690 nM.

As for `Nc1nc(=O)[nH]cc1F` [FLUCYTOSINE], half-maximal inhibition in the assay on Candida albicans (IC50) was put at 410 nM.
